Data on 2 molecules can be found in ChEMBL document CHEMBL4334452, “Monosaccharide Analogues of Anticancer Peptide R-Lycosin-I: Role of Monosaccharide Conjugation in Complexation and the Potential of Lung Cancer Targeting and Therapy” (J Med Chem, 2019).

Calls of active or inactive are those of the source. The rule behind the calls is not given here. *1 amine or outer side, *2 acyl side, *3 side chain or, on linkers, in order; H or OH if unused. Where a SMILES comes first, the peptide text is derived from it. The star is where a group is joined. NH(CH2)3O(βDGlc) = OC[C@H]1O[C@@H](OCCCN*)[C@H](O)[C@@H](O)[C@@H]1O; Glutaryl = O=C(CCCC(=O)[*:2])[*:1]

Data set [1] concerns the target T1, Solute carrier family 2, facilitated glucose transporter member 1 (Homo sapiens) (UniProt P11166).
T1 sequence (whole entry): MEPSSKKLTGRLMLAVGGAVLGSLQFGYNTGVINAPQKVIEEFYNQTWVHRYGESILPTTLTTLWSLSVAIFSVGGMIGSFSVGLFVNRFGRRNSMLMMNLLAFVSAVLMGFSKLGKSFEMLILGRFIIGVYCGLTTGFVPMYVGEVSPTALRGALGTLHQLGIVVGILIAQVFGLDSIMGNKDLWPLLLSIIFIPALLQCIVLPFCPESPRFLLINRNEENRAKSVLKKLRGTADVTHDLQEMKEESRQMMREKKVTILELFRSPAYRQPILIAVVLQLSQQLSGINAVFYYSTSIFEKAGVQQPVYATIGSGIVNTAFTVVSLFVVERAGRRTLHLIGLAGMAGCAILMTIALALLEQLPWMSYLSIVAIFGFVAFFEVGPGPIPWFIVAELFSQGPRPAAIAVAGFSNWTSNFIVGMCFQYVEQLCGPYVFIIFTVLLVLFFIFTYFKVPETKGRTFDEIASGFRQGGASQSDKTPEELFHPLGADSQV
As to the kind of experiment: Binding affinity to GLUT1 in human A549 cells assessed as cytotoxicity by measuring reduction in cell viability at 40 umol/L measured up to 24 hrs in presence of 10% serum by CCK8 assay. In kind it is cell-based. On the technique in general: Formazan colour is commonly taken as a measure of viable cells.

The target of data set [2] is T1, Solute carrier family 2, facilitated glucose transporter member 1 (Homo sapiens). As to the kind of experiment: Binding affinity to GLUT1 in human A549 cells assessed as cytotoxicity by measuring reduction in cell viability at 12.5 uM measured after 2 hrs in absence of GLUT1 inhibitor STF-31 by CCK8 assay. In kind it is cell-based. The gist of the method: (§1)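 A549 cells at 2×10^3/well, grown overnight, then preincubated 4 h in F12K/10% FBS with or without STF-31 (1 µM final). […] Incubated a further 2 h at 37 °C; viability by CCK-8.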

Data set [3] shares this target. As to the kind of experiment: Binding affinity to GLUT1 in human A549 cells assessed as cytotoxicity by measuring reduction in cell viability at 12.5 uM measured after 2 hrs in presence of GLUT1 inhibitor STF-31 by CCK8 assay. The data set is classed as cell-based. The gist of the method:
as §1

The nature of data set [4]: Drug uptake in tumor of Balb/c nu/nu mouse xenografted with human A549 cells expressing luciferase gene at 9 mg/kg, ip measured after 6 hrs by fluorescence assay. The data set is classed as ADME, organism-based, Neoplasm. Particulars: in vivo. On the technique in general: Xenograft models place foreign cells or tissue in a host animal.
Data set [5] concerns A549. As to the kind of experiment: Potency index, ratio of compound effect to R-lycosin-I effect for antitumor activity against human A549 cells expressing luciferase gene xenografted in Balb/c nu/nu mouse at 3 mg/kg administered intratumorally. In kind it is functional.
Data set [6] is described as follows: Toxicity in Balb/c nu/nu mouse xenografted with human A549 cells expressing luciferase gene assessed as effect on heart at 9 mg/kg, ip administered every 2 days for seven times measured on day 14 by H and E staining based assay. In kind it is organism-based. Particulars: in vivo, 48 h. In a few lines: (§2)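 Male BALB/c nu/nu mice bearing subcutaneous A549-luciferase xenografts received 9 mg/kg peptide i.p. (200 µL) every other day for seven doses, with a PBS control group of five. Heart, liver and kidney were fixed in 10% paraformaldehyde, sectioned and stained with H&E for histology.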

The nature of data set [7]: Drug uptake in GLUT1 knockout out human A549 cells at 12.5 uM measured after 2 hrs using FITC-labelled compound by fluorescence assay. Particulars: a549, 2 h. The data set is classed as ADME, cell-based. In a few lines:
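FITC-labelled peptide at 12.5 µM for 2 h, given to A549 cells and to A549 GLUT1-RNAi knockdown cells. Total and fluorescent cells counted by automated cell counter; n=3.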

Data set [8] concerns A549. Put plainly: Cytotoxicity against GLUT1 knockout out human A549 cells assessed as reduction in cell viability measured after 24 hrs by CCK8 assay. In kind it is functional, cell-based. To be noted: A549, 24 h. In a few lines: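 A549 cells with GLUT1 knocked down by RNAi oligos, about 50% knockdown versus control oligos. Cells treated with a concentration series, read by 24-h serum-free CCK-8 viability, and an IC50 derived from the dose-response curve.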

Data set [9] in a line: Drug uptake in tumor of Balb/c nu/nu mouse xenografted with human A549 cells expressing luciferase gene at 3 mg/kg administered intratumorally measured after 6 hrs by fluorescence assay. The data set is classed as ADME, organism-based, Neoplasm. Particulars: in vivo, other.
The subject of another data set is HEK-293T. As to the kind of experiment: Cytotoxicity against HEK293T cells at 12.5 uM measured after 2 hrs by LDH release assay. In kind it is cell-based. To be noted: human. For orientation: Release of lactate dehydrogenase indicates damage to the cell membrane.
The target of data set [10] is T1, Solute carrier family 2, facilitated glucose transporter member 1 (Homo sapiens). As to the kind of experiment: Binding affinity to GLUT1 in human A549 cells assessed as cytotoxicity by measuring cell viability at 12.5 uM measured after 2 hrs in absence of GLUT1 inhibitor STF-31 by CCK8 assay relative to control. The data set is classed as cell-based. The gist of the method: as §1

Data set [11] shares this target. Put plainly: Binding affinity to GLUT1 in human A549 cells assessed as cytotoxicity by measuring cell viability at 12.5 uM measured after 2 hrs in presence of GLUT1 inhibitor STF-31 by CCK8 assay relative to control. In kind it is cell-based. The gist of the method:
as §1

A short description of data set [12]: Stability of the compound in serum (unknown origin) measured up to 48 hrs. In kind it is ADME, cell-free.
Data set [13] deals with A549. Put plainly: Inhibition of colony formation in human A549 cells at 4 uM supplemented with fresh medium containing compounds every 7 days for 15 days by crystal violet staining based assay. The data set is classed as functional, cell-based. In a few lines: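 Cells seeded at 300 per plate in 6-well plates; after 36 h exposed to 4 μM peptide, re-added after 7 days. Incubated 15 days total at 37°C, 5% CO2, then colonies stained with 2% crystal violet and quantified; n=3.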

Data set [14] can be described thus: Toxicity in Balb/c nu/nu mouse xenografted with human A549 cells expressing luciferase gene assessed as effect on kidney at 9 mg/kg, ip administered every 2 days for seven times measured on day 14 by H and E staining based assay. The data set is classed as organism-based. To be noted: in vivo, 48 h. The gist of the method:
as §2

Data set [15] is described as follows: Toxicity in Balb/c nu/nu mouse xenografted with human A549 cells expressing luciferase gene assessed as effect on liver at 9 mg/kg, ip administered every 2 days for seven times measured on day 14 by H and E staining based assay. In kind it is organism-based. To be noted: in vivo, 48 h. The gist of the method: as §2
In data set [16] the test system is A549. As to the kind of experiment: Antitumor activity against human A549 cells expressing luciferase gene xenografted in Balb/c nu/nu mouse assessed as reduction in tumor volume at 9 mg/kg, ip administered every 2 days for seven times measured on day 14 by bioluminescent imaging analysis. The data set is classed as functional, organism-based. The gist of the method:
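Male BALB/c nu/nu mice, 4-6 weeks old, carrying subcutaneous A549-luciferase xenografts in the right back. Dosing started when tumors reached 100-200 mm³ (day 0), five per group. Peptide was given at 9 mg/kg i.p. in 200 µL every other day for 7 doses; PBS served as control. Bioluminescent imaging on day 14; tumor size and body weight tracked. Tumors fixed in paraformaldehyde, paraffin-sectioned, TUNEL-stained.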

On to `CC[C@H](C)[C@H](NC(=O)[C@H](Cc1ccccc1)NC(=O)[C@H](CCCNC(=N)N)NC(=O)[C@H](C)NC(=O)[C@@H](NC(=O)[C@H](CO)NC(=O)[C@H](CCCNC(=N)N)NC(=O)[C@H](CCSC)NC(=O)[C@H](C)NC(=O)[C@H](CCCNC(=N)N)NC(=O)[C@H](Cc1ccccc1)NC(=O)[C@H](Cc1c[nH]c2ccccc12)NC(=O)CNC(=O)[C@@H](N)CCCNC(=N)N)[C@@H](C)CC)C(=O)N[C@@H](C)C(=O)N[C@@H](CCCNC(=N)N)C(=O)N[C@@H](CCC(=O)O)C(=O)N[C@@H](CCCNC(=N)N)C(=O)N[C@@H](CC(C)C)C(=O)N[C@@H](CCCNC(=N)N)C(=O)N[C@@H](CCC(=O)O)C(=O)N[C@@H](Cc1cnc[nH]1)C(=O)N[C@@H](CC(C)C)C(=O)O` (H-RGWFRAMRSIARFIARERLREHL-OH), for which, in [1], the result was inactive. The result in data set [2] and in data set [3] was Active.

The IC50 is the concentration that gives 50% inhibition. As to `CC[C@H](C)[C@H](NC(=O)[C@H](Cc1ccccc1)NC(=O)[C@H](CCCNC(=N)N)NC(=O)[C@H](C)NC(=O)[C@@H](NC(=O)[C@H](CO)NC(=O)[C@H](CCCNC(=N)N)NC(=O)[C@H](CCSC)NC(=O)[C@H](C)NC(=O)[C@H](CCCNC(=N)N)NC(=O)[C@H](Cc1ccccc1)NC(=O)[C@H](Cc1c[nH]c2ccccc12)NC(=O)CNC(=O)[C@H](CCCNC(=N)N)NC(=O)CCCC(=O)NCCCO[C@@H]1O[C@H](CO)[C@@H](O)[C@H](O)[C@H]1O)[C@@H](C)CC)C(=O)N[C@@H](C)C(=O)N[C@@H](CCCNC(=N)N)C(=O)N[C@@H](CCC(=O)O)C(=O)N[C@@H](CCCNC(=N)N)C(=O)N[C@@H](CC(C)C)C(=O)N[C@@H](CCCNC(=N)N)C(=O)N[C@@H](CCC(=O)O)C(=O)N[C@@H](Cc1cnc[nH]1)C(=O)N[C@@H](CC(C)C)C(=O)O` ({NH(CH2)3O(βDGlc)-Glutaryl}-RGWFRAMRSIARFIARERLREHL-OH), the results for the Drug uptake result in data set [4], in data set [7] and in data set [9] were “Active”, “Not Active” and “Active”, respectively. Also, in the data set on A549 [5], the Ratio is on record as 1.6. The Activity entry was “Non-Toxic” in data set [6]; “Non-Toxic” in the data set on HEK-293T; 54% in [10]; 40% in data set [11]; “Non-Toxic” in data set [14]; “Non-Toxic” in data set [15]. Also, the IC50 in the data set on A549 [8] is 13.4 µM. Moreover, the Stability entry in data set [12] is “Stable”. For the same molecule, the inhibition result in the data set on A549 [13] was “Active”. In addition, the result with A549 [16] was Active.
